21 molecules from ChEMBL document CHEMBL1149756, “Synthesis and antiprotozoal activities of simplified analogs of naphthylisoquinoline alkaloids” (Eur J Med Chem, 2008) can be followed below.

≈ marks a conversion by molar mass, not a printed value. Calls of active or inactive are those of the source. The rule behind the calls is not given here.

The test system of data set [1] is Trypanosoma cruzi. The data set can be described thus: Antitrypanosomal activity against Trypanosoma cruzi Tulahuen C2C4 trypomastigotes infected in rat L6 cells after 4 days.
Data set [2] deals with L6. The data set can be described thus: Cytotoxicity against rat L6 cells after 4 days. The format is cell-based. As to conditions: L6, 96 h. The procedure, abridged: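 Non-infected L6 cells seeded at 2000 cells/well in RPMI 1640, 10% FBS, 2 mM L-glutamine, exposed to serial drug dilutions 4 d at 37 °C, 5% CO₂. […] after 2–4 h. IC50 from sigmoidal inhibition curve; means of at least two independent assays in duplicate.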

Data set [3] has as its system Leishmania donovani. The data set can be described thus: Antileishmanial activity against Leishmania donovani amastigotes infected in mouse peritoneal macrophages after 96 hrs.
Data set [4] relates to Leishmania donovani. The data set can be described thus: Antileishmanial activity against Leishmania donovani infected in mouse peritoneal macrophages after 96 hrs. The format is functional, organism-based. In a few lines:
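L. donovani amastigotes from axenic culture grown at pH 5.4, 1.2 × 10⁵ per well added to macrophages; free amastigotes removed after 4 h and medium replaced. Compound dilutions added next day, 96 h incubation. Slides methanol-fixed 10 min, stained with 10% Giemsa; infected and non-infected macrophages counted, infection rates versus controls. Means of at least two independent assays in duplicate.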

A short description of data set [5]: Therapeutic index, ratio of IC50 for rat L6 cells to IC50 for Leishmania donovani. It is filed as cell-based. As to conditions: read-out: Ratio IC50.
Data set [6] in a line: Therapeutic index, ratio of IC50 for rat L6 cells to IC50 for Trypanosoma cruzi.
Data set [7] is described as follows: Therapeutic index, ratio of IC50 for rat L6 cells to IC50 for Trypanosoma cruzi C2C4. The format is cell-based. As to conditions: read-out: Ratio IC50.
Data set [8] concerns Leishmania donovani. The data set can be described thus: Antileishmanial activity against Leishmania donovani axenic amastigotes.

A word on the IC50: it is the midpoint of a concentration-inhibition curve. The low end stands for higher potency, the high end for lower potency. Take `COc1cc2c(c(OC)c1)CNC(C)(C)C2`: the IC50 in data set [1] was above 90 µg/mL; in data set [2], above 90 µg/mL; in data set [3] it was above 30 µg/mL; in data set [4] it was 3.46 µg/mL (≈ 15.6 µM).
Turning to `COc1cc(OC)c2c(c1Br)CC(C)(C)N=C2C`, in data set [5], the selectivity ratio was 152. In addition, the IC50 is 19.8 µg/mL (≈ 63.4 µM) in data set [1], 57.5 µg/mL (≈ 184 µM) in data set [2], 18.9 µg/mL (≈ 60.5 µM) in data set [3] and 0.377 µg/mL (≈ 1.21 µM) in data set [4].
For `COc1cc(OC)c(-c2ccc(O)c3ccccc23)c2c1CNC(C)(C)C2`, the selectivity ratio in data set [5] is 24.1; in data set [6], 1.53; in data set [7], 1.62. Moreover, the IC50 is 5.5 µg/mL (≈ 15.1 µM) in data set [1], 8.4 µg/mL (≈ 23.1 µM) in data set [2], 5.2 µg/mL (≈ 14.3 µM) in data set [3] and 0.349 µg/mL (≈ 0.96 µM) in data set [4].
Consider `COc1cc(OC)c2c(c1I)CC(C)(C)NC2`, for which the IC50 in data set [1] was 37.7 µg/mL (≈ 109 µM); in data set [2], 33.2 µg/mL (≈ 95.6 µM); in data set [3], above 10 µg/mL; in data set [4], 0.463 µg/mL (≈ 1.33 µM).
`O=C(Cn1ccnc1[N+](=O)[O-])NCc1ccccc1` [BENZNIDAZOLE] returned an IC50 in data set [1] of 0.25 µg/mL (≈ 0.961 µM). In addition, the selectivity ratio in data set [6] was above 360.
Take `COc1cc(OC)c(-c2ccc(O)cc2)c2c1CNC(C)(C)C2`: the IC50 in data set [1] was 45.2 µg/mL (≈ 144 µM); in data set [2], 28.2 µg/mL (≈ 90 µM); in data set [3], 12.8 µg/mL (≈ 40.7 µM); in data set [4], above 5 µg/mL.
For `COc1ccc(-c2ccc(O)cc2CO)c2c1CNC(C)(C)C2`, in that order: above 30 µg/mL, above 90 µg/mL, above 30 µg/mL and 3.55 µg/mL (≈ 11.3 µM).
Take `COc1cc2c(c(OC)c1)C=NC(C)(C)C2`: the IC50 in data set [1] was 59.1 µg/mL (≈ 270 µM); in data set [2], above 90 µg/mL; in data set [3], 18.3 µg/mL (≈ 83.5 µM); in data set [4], above 5 µg/mL.
In the case of `COc1cc(OC)c2c(c1I)CC(C)(C)N(Cc1ccccc1)C2`, the selectivity ratio in data set [5] amounted to 64.5; in data set [6], 17.8; in data set [7], 27.5. The IC50 in data set [1] was 3.7 µg/mL (≈ 8.46 µM); in data set [2] it was 66 µg/mL (≈ 151 µM); in data set [3] it was 2.4 µg/mL (≈ 5.49 µM); in data set [4], 1.02 µg/mL (≈ 2.34 µM).
With `COc1ccc(I)c2c1CN(Cc1ccccc1)C(C)(C)C2`, the selectivity ratio was found to be 7.8 in data set [5] and 5.77 in data set [6]. The results for the IC50 in data set [1], in data set [2] and in data set [4] were 5.2 µg/mL (≈ 12.8 µM), 30 µg/mL (≈ 73.7 µM) and 3.87 µg/mL (≈ 9.49 µM), respectively. Besides, the outcome in data set [8] was inactive.
On to `COc1cccc2c1CNC(C)(C)C2`, for which the IC50 in data set [1] was 33 µg/mL (≈ 173 µM); in data set [2] it was above 90 µg/mL; in data set [4], above 5 µg/mL. For the same molecule, in data set [8], the outcome was inactive.
On to `COc1ccc(-c2c(OC)cc(OC)c3c2CC(C)(C)N=C3C)cc1`, for which the IC50 in data set [1] is 3.6 µg/mL (≈ 10.6 µM); in data set [2], 43.4 µg/mL (≈ 128 µM); in data set [3] it was above 30 µg/mL; in data set [4], above 5 µg/mL. Also, the selectivity ratio in data set [6] stood at 12.1.
For `COc1cc(OS(=O)(=O)C(F)(F)F)cc2c1CN(Cc1ccccc1)C(C)(C)C2`, in data set [5], the selectivity ratio was above 19.2. The values for the IC50 in data set [1], in data set [2] and in data set [4] were 44.8 µg/mL (≈ 104 µM), above 90 µg/mL and 4.67 µg/mL (≈ 10.9 µM), respectively. Besides, the result in data set [8] was inactive.
Turning to `CCN(CC)CCCC(C)Nc1ccnc2cc(Cl)ccc12` (centres undefined) [CHLOROQUINE], in data set [5], the selectivity ratio is 1090. In addition, in data set [4], half-maximal inhibition (IC50) required 0.23 µg/mL (≈ 0.719 µM).
For `COc1ccc(I)c2c1CNC(C)(C)C2`, the IC50 came to 10 µg/mL (≈ 31.5 µM) in data set [1], 83.9 µg/mL (≈ 265 µM) in data set [2] and 0.341 µg/mL (≈ 1.08 µM) in data set [4]. In addition, the result in data set [8] was inactive.
As to `COc1cc(OC)c2c(c1Br)CC(C)(C)N(Cc1ccccc1)C2`, the selectivity ratio in data set [5] was determined as 200; in data set [6] it was 14.6; in data set [7], 20.2. The IC50 in data set [1] stood at 5.8 µg/mL (≈ 14.9 µM); in data set [2] it was 84.8 µg/mL (≈ 217 µM); in data set [3] it was 4.2 µg/mL (≈ 10.8 µM); in data set [4] it was 0.424 µg/mL (≈ 1.09 µM).
In the case of `COc1cc(O)cc2c1CN(Cc1ccccc1)C(C)(C)C2`, the selectivity ratio in data set [5] is 153. The IC50 in data set [1] came out at 22.7 µg/mL (≈ 76.3 µM); in data set [2], 79.6 µg/mL (≈ 268 µM); in data set [3], 30 µg/mL (≈ 101 µM); in data set [4], 0.521 µg/mL (≈ 1.75 µM).
Regarding `COc1cc(OC)c2c(c1Br)CC(C)(C)NC2`, the IC50 in data set [1] was 40.7 µg/mL (≈ 136 µM); in data set [2], above 90 µg/mL; in data set [3], above 10 µg/mL; in data set [4] it was 0.628 µg/mL (≈ 2.09 µM).
On to `COc1cc2c(c(OC)c1)CN(Cc1ccccc1)C(C)(C)C2`, for which the selectivity ratio in data set [5] is above 64.5. Further, the IC50 in data set [1] is 20.1 µg/mL (≈ 64.5 µM); in data set [2] it was above 90 µg/mL; in data set [3], above 10 µg/mL; in data set [4], 1.4 µg/mL (≈ 4.48 µM).
For `COc1cc2c(c(OC)c1)C(C)=NC(C)(C)C2`, in that order: above 22.2, 44.8 µg/mL (≈ 192 µM), above 90 µg/mL, 18.2 µg/mL (≈ 78 µM) and 4.06 µg/mL (≈ 17.4 µM).
`COc1cc([C@@H]2c3cc4c(cc3[C@H](O)[C@H]3COC(=O)[C@H]23)OCO4)cc(OC)c1OC` [PODOFILOX] registered an IC50 in data set [2] of 0.006 µg/mL (≈ 0.0145 µM).
